One assay concerns A549. Put plainly: Antiproliferative activity against human A549 cells after 48 hrs by MTT assay. It counts as functional, cell-based. The following applies: A549, 48 h. Put shortly: (§1)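 Cells grown to log phase in RPMI 1640 with 10% FBS, seeded at 2×10^4 cells/mL and allowed 24 h at 37 °C, 5% CO₂ before treatment. Compounds at pre-set concentrations, colchicine and CA-4 as references, exposed 48 h. MTT added (2.5 mg/mL in PBS) for 4 h, then SDS/isobutyl alcohol/HCl extraction overnight; OD at 570 nm. Triplicate wells per concentration; values averaged from at least three separate runs.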
For orientation: Formazan colour is commonly taken as a measure of viable cells.

Assay [1] is described as follows: Antiproliferative activity against mouse B16F10 cells after 48 hrs by MTT assay. The assay is classed as functional, cell-based. The following applies: B16-F10, 48 h. The method in brief: as §1
Assay [2] relates to MCF7. Briefly: Antiproliferative activity against human MCF7 cells after 48 hrs by MTT assay. It counts as functional, cell-based. The following applies: MCF7, 48 h. The method in brief:
as §1

The next assay addresses Tubulin (Bos taurus, UniProt Q6B856+Q862L2+Q862F3). Briefly: Inhibition of bovine brain tubulin polymerization incubated for 20 mins by spectrophotometry.
Assay [3] has as its system MCF7. Briefly: Induction of cell cycle arrest in human MCF7 cells assessed as accumulation at G2/M phase at 1 ug/ml after 24 hrs by flow cytometry (reference value: 25.67%). It counts as functional. The method in brief:
(§2)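 MCF-7 cells exposed 24 h to the compound at 1 and 2 μg/mL. Phase distribution (G0/G1, S, G2/M) was measured by flow cytometry and reported as percentage of cells in each phase.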
A general note: In flow cytometry, cells or beads pass a laser one at a time.

In assay [4] the test system is MCF7. Put plainly: Induction of cell cycle arrest in human MCF7 cells assessed as accumulation at G0/G1 phase at 2 ug/ml after 24 hrs by flow cytometry (reference value: 59.75%). It counts as functional. Put shortly:
as §2

The test system of assay [5] is MCF7. Put plainly: Induction of cell cycle arrest in human MCF7 cells assessed as accumulation at G2/M phase after 24 hrs by flow cytometry. It counts as functional, cell-based. Put shortly: as §2
Assay [6] has as its system MCF7. Briefly: Induction of cell cycle arrest in human MCF7 cells assessed as accumulation at S phase at 1 ug/ml after 24 hrs by flow cytometry (reference value: 14.58%). The assay is classed as functional. Put shortly: as §2
In assay [7] the test system is MCF7. Briefly: Induction of cell cycle arrest in human MCF7 cells assessed as accumulation at G2/M phase at 2 ug/ml after 24 hrs by flow cytometry (reference value: 25.67%). The assay is classed as functional. The method in brief: as §2
Assay [8] concerns MCF7. Put plainly: Induction of cell cycle arrest in human MCF7 cells assessed as accumulation at G0/G1 phase at 1 ug/ml after 24 hrs by flow cytometry (reference value: 59.75%). It counts as functional. Put shortly:
as §2

The test system of assay [9] is MCF7. Briefly: Induction of cell cycle arrest in human MCF7 cells assessed as accumulation at S phase at 2 ug/ml after 24 hrs by flow cytometry (reference value: 14.58%). It counts as functional. Put shortly:
as §2

Assay [10] relates to MCF7. Put plainly: Induction of cell cycle arrest in human MCF7 cells assessed as accumulation at G2/M phase after 24 hrs by flow cytometry (reference value: 25.67%). It counts as functional. Put shortly: as §2
In assay [11] the test system is MCF7. Briefly: Induction of cell cycle arrest in human MCF7 cells assessed as accumulation at G0/G1 phase after 24 hrs by flow cytometry (reference value: 59.75%). It counts as functional. Put shortly: as §2
The test system of assay [12] is MCF7. Put plainly: Induction of cell cycle arrest in human MCF7 cells assessed as accumulation at S phase after 24 hrs by flow cytometry (reference value: 14.58%). It counts as functional. The method in brief: as §2

One may read the IC50 as the midpoint of a concentration-inhibition curve. Read a low IC50 as greater potency. The term pIC50 denotes −log10 of the IC50, conventionally taken in molar units. A low value points to a high IC50.

Turning to `O=C(/C=C/c1ccc([N+](=O)[O-])cc1)Nc1cc(-c2ccc(Br)cc2)[nH]n1`, the 50% inhibitory concentration (IC50) worked out at 740 nM in the assay on A549, 630 nM in assay [1], 560 nM with MCF7 [2] and 1240 nM on Tubulin. The compound also yielded a pIC50 on Tubulin of 5.907.

In the case of `Cc1ccc(-c2cc(NC(=O)/C=C/c3ccc(F)cc3)n[nH]2)cc1`, the IC50 with A549 was determined as 1250 nM; in [1] it was 1430 nM; in the assay with MCF7 [2], 950 nM; against Tubulin, 1920 nM. This compound also displayed a pIC50 against Tubulin of 5.717.

Regarding `COc1ccc(/C=C\C(=O)Nc2cc(-c3ccccc3)[nH]n2)cc1`, the IC50 in the assay with A549 came out at 1060 nM; in [1], 950 nM; in the assay on MCF7 [2], 720 nM; at Tubulin it was 1640 nM. In addition, at Tubulin, the pIC50 is listed as 5.785.

Consider `Cc1ccc(/C=C/C(=O)Nc2cc(-c3ccc(Br)cc3)[nH]n2)cc1`, for which the IC50 with A549 was found to be 1620 nM; in [1], 1480 nM; in the assay on MCF7 [2] it was 1170 nM; on Tubulin, 2760 nM. The compound also registered a pIC50 against Tubulin of 5.56.

Take `COc1ccc(/C=C/C(=O)Nc2cc(-c3ccc(C)cc3)[nH]n2)cc1`: the IC50 in the assay on A549 amounted to 1190 nM; in assay [1], 1370 nM; in the assay with MCF7 [2], 860 nM; on Tubulin, 1760 nM. Moreover, the pIC50 at Tubulin was 5.754.

Turning to `COc1ccc(/C=C\c2cc(OC)c(OC)c(OC)c2)cc1O` [COMBRETASTATIN A4], the IC50 with A549 came out at 460 nM; in assay [1] it was 420 nM; with MCF7 [2] it was 210 nM.

Consider `O=C(/C=C/c1ccc(Br)cc1)Nc1cc(-c2ccc(Br)cc2)[nH]n1`, for which the IC50 in the assay with A549 came to 1360 nM; in assay [1], 1280 nM; with MCF7 [2], 920 nM; against Tubulin, 2140 nM. The compound further returned a pIC50 against Tubulin of 5.67.

Regarding `O=C(/C=C/c1ccc(Cl)cc1)Nc1cc(-c2ccccc2)[nH]n1`, the IC50 in the assay on A549 was 1390 nM; in assay [1], 1270 nM; in the assay with MCF7 [2] it was 970 nM; on Tubulin, 2060 nM. Besides, the pIC50 on Tubulin was 5.686.

With `Cc1ccc(-c2cc(NC(=O)/C=C/c3ccc(Cl)cc3)n[nH]2)cc1`, the IC50 turned out to be 1490 nM in the assay with A549, 1520 nM in assay [1], 1190 nM with MCF7 [2] and 2150 nM against Tubulin. On Tubulin, this compound displayed a pIC50 of 5.668.

With `Cc1ccc(-c2cc(NC(=O)/C=C/c3ccc(C(F)(F)F)cc3)n[nH]2)cc1`, the IC50 in the assay on A549 amounted to 1020 nM; in [1], 1210 nM; in the assay on MCF7 [2], 720 nM; at Tubulin, 1530 nM. The compound further came in with a pIC50 at Tubulin of 5.815.

As to `O=C(/C=C/c1ccc(C(F)(F)F)cc1)Nc1cc(-c2ccc(Br)cc2)[nH]n1`, the Activity is 45.55% in the assay on MCF7 [3]; 6.77% in the assay with MCF7 [4]; “Dose-dependent effect” with MCF7 [5]; 18.46% in the assay on MCF7 [6]; 76.95% in the assay on MCF7 [7]; 35.99% with MCF7 [8]. Besides, the Activity in the assay with MCF7 [9] is recorded as 16.28%. For the same compound, the IC50 in the assay on A549 turned out to be 620 nM; in assay [1] it was 570 nM; with MCF7 [2], 350 nM; against Tubulin, 1020 nM. Also, the pIC50 against Tubulin is on record as 5.991.

`Cc1ccc(/C=C/C(=O)Nc2cc(-c3ccccc3)[nH]n2)cc1`: the IC50 turned out to be 1770 nM in the assay with A549, 1680 nM in assay [1], 1780 nM with MCF7 [2] and 3020 nM against Tubulin. Besides, the pIC50 against Tubulin is listed as 5.52.

Take `O=C(/C=C/c1ccccc1)Nc1cc(-c2ccccc2)[nH]n1`: the IC50 in the assay with A549 worked out at 1580 nM; in assay [1] it was 1560 nM; with MCF7 [2] it was 1360 nM; at Tubulin, 2840 nM. Moreover, the pIC50 against Tubulin worked out at 5.547.

For `O=C(/C=C\c1ccc(C(F)(F)F)cc1)Nc1cc(-c2ccccc2)[nH]n1`, the IC50 with A549 is 880 nM; in [1], 640 nM; with MCF7 [2], 540 nM; against Tubulin, 1340 nM. Besides, the pIC50 at Tubulin is 5.873.

With `O=C(/C=C/c1ccc(Cl)cc1)Nc1cc(-c2ccc(Br)cc2)[nH]n1`, the concentration for half-maximal inhibition (IC50) turned out to be 1210 nM in the assay on A549, 1080 nM in assay [1], 770 nM with MCF7 [2] and 1950 nM against Tubulin. On Tubulin, this compound registered a pIC50 of 5.71.

`Cc1ccc(/C=C/C(=O)Nc2cc(-c3ccc(C)cc3)[nH]n2)cc1`: the IC50 with A549 was found to be 1880 nM; in assay [1], 1750 nM; with MCF7 [2], 1720 nM; at Tubulin, 3360 nM. Also, the pIC50 at Tubulin amounted to 5.474.

Turning to `O=C(/C=C/c1ccc(F)cc1)Nc1cc(-c2ccccc2)[nH]n1`, the IC50 in the assay with A549 was 1220 nM; in [1], 1250 nM; with MCF7 [2] it was 840 nM; at Tubulin, 1850 nM. At Tubulin, this compound showed a pIC50 of 5.733.

For the compound `O=C(/C=C/c1ccccc1)Nc1cc(-c2ccc(Br)cc2)[nH]n1`, the IC50 in the assay with A549 turned out to be 1440 nM; in [1] it was 1270 nM; in the assay on MCF7 [2], 1120 nM; against Tubulin, 2550 nM. The compound also gave a pIC50 on Tubulin of 5.593.

For the compound `O=C(/C=C\c1ccc(F)cc1)Nc1cc(-c2ccc(Br)cc2)[nH]n1`, the IC50 with A549 came out at 930 nM; in assay [1], 850 nM; with MCF7 [2] it was 640 nM; against Tubulin, 1780 nM. Besides, the pIC50 at Tubulin was found to be 5.75.

As to `Cc1ccc(-c2cc(NC(=O)/C=C/c3ccc(Br)cc3)n[nH]2)cc1`, the IC50 was found to be 1590 nM in the assay on A549, 1570 nM in assay [1], 1370 nM with MCF7 [2] and 2550 nM at Tubulin. Moreover, the pIC50 at Tubulin stood at 5.593.

As for `COc1cc2c(c(OC)c1OC)-c1ccc(OC)c(=O)cc1[C@@H](NC(C)=O)CC2` [COLCHICINE], the Activity stood at 80.62% with MCF7 [10], 6.94% in the assay with MCF7 [11] and 12.44% in the assay with MCF7 [12]. The IC50 came out at 580 nM in the assay on A549, 480 nM in [1] and 390 nM with MCF7 [2].

With `Cc1ccc(-c2cc(NC(=O)/C=C/c3ccc([N+](=O)[O-])cc3)n[nH]2)cc1`, the IC50 in the assay with A549 was found to be 1130 nM; in [1] it was 1320 nM; in the assay with MCF7 [2] it was 840 nM; against Tubulin, 1620 nM. The compound also returned a pIC50 on Tubulin of 5.79.

As for `COc1ccc(/C=C/C(=O)Nc2cc(-c3ccc(Br)cc3)[nH]n2)cc1`, the IC50 in the assay with A549 amounted to 820 nM; in [1], 770 nM; in the assay on MCF7 [2], 590 nM; at Tubulin, 1350 nM. This compound showed a pIC50 at Tubulin of 5.87.

In the case of `Cc1ccc(-c2cc(NC(=O)/C=C/c3ccccc3)n[nH]2)cc1`, the IC50 in the assay on A549 was 1670 nM; in [1] it was 1680 nM; with MCF7 [2], 1630 nM; against Tubulin it was 3120 nM. Moreover, the pIC50 against Tubulin stood at 5.506.

Turning to `O=C(/C=C/c1ccc([N+](=O)[O-])cc1)Nc1cc(-c2ccccc2)[nH]n1`, the IC50 was 970 nM with A549, 720 nM in assay [1], 630 nM with MCF7 [2] and 1560 nM against Tubulin. The pIC50 at Tubulin stood at 5.807.

As to `O=C(/C=C/c1ccc(Br)cc1)Nc1cc(-c2ccccc2)[nH]n1`, the IC50 came to 1460 nM in the assay with A549, 1380 nM in assay [1], 1240 nM in the assay on MCF7 [2] and 2360 nM against Tubulin. The compound also displayed a pIC50 on Tubulin of 5.627.
